Shown are actives, neighbours in structure and some others; about 1.1% of the full set was active somewhere.
JMJD2C inh: inhibitors of human GASC-1 (JMJD2C) demethylase; Q9H3R0; GST-JMJD2C(1-420) H3K9me3 demethylation, DELFIA europium; inhibition, % at 2.35 µM; actives 0.069% (n = 330,000); AID 2099;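 active = more than half of a compound's replicate wells show inhibition beyond 50%, single wells judged on their own value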;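 note: signal counts dimethyl H3K9 product captured on neutravidin plate; 0% = median of DMSO wells and 100% = 0.3 times that DMSO median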
SENP1 inh: blocks the human SENP1 SUMO protease catalytic domain; Q9P0U3; AID 624204; recombinant SENP1 catalytic domain, CyPet-SUMO1-YPet FRET cleavage; inhibition, % at 10 µM; actives 0.21% (n = 360,000);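 active = inhibition at least 30% at 10 µM, raw YFP signal under a set limit, fluorescence ratio 0.5 to 1.5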;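 note: 0% = enzyme with DMSO and 100% = no enzyme wells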
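Compound: 10 µM single point, 0.5% DMSO; Test system: hSENP1 catalytic domain, recombinant; Timing: 50 min reaction at room temperature; Technique: FRET, CFP and YFP emission; Control set: no-enzyme wells low, DMSO-plus-enzyme wells high control.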
FAS TE block: FAS thioesterase (human) inhibition; P49327; recombinant FAS-TE, OMFH fluorogenic substrate, fluorescence endpoint; inhibition, % at 15 µM; actives 0.67% (n = 360,000); AID 602261;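 active = compounds whose normalised, plate-corrected inhibition of enzyme fluorescence in the single-dose primary screen is 50% or more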;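 note: 0% = DMSO with enzyme and 100% = substrate without enzyme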
Arr AP2 block: human beta-arrestin and AP2 interaction inhibition. FITC-arrestin peptide / GST-AP2 beads, flow cytometry; AP2 beta2 appendage carries R879A mutation. inhibition, % at 10 µM. actives 0.31% (n = 340,000). AID 504490;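 active = inhibition above a set limit, near 3 SD of compounds lacking own fluorescence, cut at about 54% in these data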;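 note: plate controls were DMSO wells for no effect and 5 µM unlabelled arrestin peptide for full effect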
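System: GST-tagged AP2 beta2-adaptin appendage (R879A) on 4 µm glutathione beads / Reagent: FITC-arrestin peptide, 50 nM / Detection: HyperCyt-sampled flow cytometry, FL1 channel, ex 488/em 535 nm / Timing: 12 min plus 1 h, RT / Buffer or medium: PBS plus Tween 20 (0.05%) and BSA (0.1%)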
FAS-TE conf: confirmation of human fatty acid synthase thioesterase inhibitors | shares compounds with FAS TE block | recombinant FAS-TE, OMFH fluorogenic substrate, fluorescence | inhibition, % at 15 µM | actives 45% (n = 2,300) | AID 624325;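 active = compounds inhibiting the enzyme by at least 50% at 15 µM in any one of the replicates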;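 note: 0% = enzyme with DMSO only and 100% = wells lacking enzyme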
The depositor's hits bear a star; . = no result shown.

SMILES	JMJD2C inh	SENP1 inh	FAS TE block	Arr AP2 block	FAS-TE conf
O=S(=O)(Nc1ccc(-c2csc(-c3ccccc3)n2)cc1)c1ccc(F)cc1	6.4	0.0	57.5*	18.2	0.6
COc1ccc2c(c1)[C@@H]1[C@H](CO2)[C@H](c2ccccc2)[C@]2(C)C(=O)Nc3ccc(C)cc3C(=O)N12	-4.4	-2.8	83.0*	-0.8	-3.2
CCOc1ccc(C(=O)NC(C(=O)N2CCC2)C(C)C)cc1 (stereo not given)	.	-0.7	-6.2	-9.0	.
O=S(=O)(c1cccc(-c2csc(-c3cccnc3)n2)c1)N1CCCCC1	-66.1	-2.8	21.9	-13.8	.
O=C(NCCc1cccc(C(F)(F)F)c1)C1CCC(=O)N(CCc2cccc(F)c2)C1 (stereo not given)	-8.5	0.1	-2.2	-0.8	.
O=[N+]([O-])c1ccc(Nc2nccc(Cl)n2)cc1	-46.6	-0.5	7.7	37.9	.
Cc1nc2ccc([N+](=O)[O-])cc2c(=O)n1Cc1ccc([N+](=O)[O-])cc1	13.7	1.6	59.1*	0.2	63.2*
COC(=O)[C@@]1(C(C)C)N=C(c2cc(OC)c(OC)c(OC)c2)[C@]2(O1)C(=O)N(Cc1ccc(OC)cc1)c1ccc(Br)cc12	.	1.2	53.1*	.	14.4
O=C(NC(C(=O)N/N=C/c1cc([N+](=O)[O-])ccc1O)c1n[nH]c(=O)c2ccccc12)c1ccccc1 (stereo not given)	-16.9	-12.2	66.9*	-9.7	78.4*
COc1ccc(NC(=O)Nc2ccc3c(c2)C(=O)N([C@H](C)CO)C[C@H](C)[C@@H](CN(C)S(=O)(=O)c2ccccc2)O3)cc1	.	1.9	0.3	36.6	.
O=C(CNC(=O)c1ccc2c(c1)OCO2)N/N=C/c1cccc([N+](=O)[O-])c1	2.9	1.4	55.0*	15.1	30.0
COc1ccc(S(=O)(=O)N(C(=O)c2ccncc2)c2ccc3oc4c(c3c2)CCCC4)cc1	23.6	1.2	59.6*	7.8	25.5
O=C(COC(=O)COc1ccc(Br)cc1)NCc1ccc2c(c1)OCO2	1.0	6.8	-7.1	-4.0	.
C#CCOCCOCCOCCNc1nc(N2CCN(C(=O)C([C@@H](C)CC)n3cc(C(N)CC(C)C)nn3)CC2)nc(N2CCN(C(=O)[C@H](CCCCN)n3cc(C(N)COC(=O)C(F)(F)F)nn3)CC2)n1 (stereo not given in full)	2.1	.	.	.	.
CCOC(=O)c1c(NC(=O)CSc2nnc(-c3ccccc3)n2CC)sc(C(C)=O)c1C	0.8	-1.1	50.9*	6.8	17.2
O=C(NCC(c1cccs1)N1CCOCC1)c1ccc(OCc2ccccc2)cc1 (stereo not given)	0.0	1.7	7.3	5.6	.
O=C(C1=NN(c2ccccc2)C2C(=O)N(c3ccccc3Cl)C(=O)C12)c1ccccc1 (stereo not given)	5.3	-26.2	52.5*	4.6	-17.4
COc1ccc(-c2cc([N+](=O)[O-])ccc2OCC(=O)N(C)CC(=O)Nc2ccc(C)cc2)cc1	.	3.3	60.0*	1.3	64.0*
Cc1c(C(=O)Nc2ccc(Cl)cc2)c2ccccn2c1C(=O)c1ccccc1	1.9	-3.1	21.9	14.9	.
COc1ccc(CCN2CN(S(=O)(=O)c3ccc(C)cc3)c3nc4ccccc4nc32)cc1OC	-25.4	-6.2	22.5	-0.5	.
Cc1cc(C(=O)N/N=C/c2cc([N+](=O)[O-])ccc2O)c2ccccc2n1	13.9	-37.9	76.9*	-5.1	96.8*
CCCc1cc(=O)oc2cc(OCC(=O)NC(Cc3ccc(Cl)cc3)C(=O)O)ccc12 (stereo not given)	6.1	0.6	-0.8	-1.3	.
CCN(CC)c1ccc(CN(C(=O)c2ccco2)C2CCS(=O)(=O)C2)cc1 (stereo not given)	-1.5	-1.4	-3.3	-0.2	.
CCOC1=C2[C@@H](CN(S(=O)(=O)c3ccc(C)cc3)[C@H]2c2cccc3ccccc23)[C@H]2C(=O)N(C3CCCCC3)C(=O)[C@H]2C1	.	3.5	67.4*	.	12.8
CC1(C)CC(=O)C=C(c2ccc(COC(=O)c3ccc(-c4ccccc4)cc3)cc2)C1=O	.	1.0	31.4	.	.
SMILES	JMJD2C inh	SENP1 inh	FAS TE block	Arr AP2 block	FAS-TE conf
COc1ccccc1NS(=O)(=O)c1cc(NC(=O)c2cc(F)c(F)c(F)c2F)ccc1N1CCOCC1	-0.6	-0.2	38.9	-19.2	.
Cc1ccccc1-n1c(SCC(=O)N/N=C/c2c(C)nn(-c3ccccc3)c2C)nc2ccccc2c1=O	7.5	1.1	59.2*	5.9	16.1
Cc1ccc2c(c1)[C@H]1[C@H](CO2)[C@H](c2ccccc2)[C@]2(C)C(=O)N(Cc3ccco3)CC(=O)N12	-1.8	-9.3	8.9	0.7	.
CN(CC(=O)Nc1ccc(F)cc1)C(=O)COC(=O)c1cc([N+](=O)[O-])ccc1N1CCOCC1	-3.1	3.4	62.5*	-0.7	57.7*
COc1ccc(-c2csc(NC(=O)CSc3nc(SC)ns3)n2)cc1	2.4	14.6	22.5	-14.1	.
CC1=CC(=C(C#N)C#N)c2ccccc2N1C	-9.3	-25.3	61.1*	12.8	24.7
CC1CCCN(c2nc3c(c(=O)n(C)c(=O)n3C)n2Cc2ccccc2)C1 (stereo not given)	11.9	-1.4	4.4	0.5	.
O=C(O)c1ccccc1C1Nc2ccccc2C(=O)N1CCCN1CCOCC1 (stereo not given)	-2.6	1.7	-6.6	-4.2	.
CC(C)NC(=O)N(C)C[C@H]1Oc2c(NC(=O)Nc3ccc(C(F)(F)F)cc3)cccc2C(=O)N([C@H](C)CO)C[C@@H]1C	23.0	0.5	82.4*	1.6	85.7*
COc1cc(C(=O)COC(=O)c2cc([N+](=O)[O-])ccc2N2CCOCC2)ccc1OC(F)F	-2.7	0.1	55.3*	0.0	56.7*
CCOC(=O)[C@@H]1[C@H]2COc3ccc(Br)cc3[C@@H]2N2C(=O)N(c3ccc(C(F)(F)F)cc3)C(=O)[C@]12C	-2.4	0.6	58.0*	7.5	22.9
COC(=O)c1ccc(-c2noc(CN(Cc3nccn3C)C(C)C)n2)cc1	-0.4	-6.8	-4.6	1.6	.
O=C(NCc1ccc2c(c1)OCO2)c1ccc(C2SCC(=O)N2Cc2ccco2)cc1 (stereo not given)	-12.5	3.3	59.1*	7.4	50.3*
Cc1ccc(S(=O)(=O)/C(C#N)=C/c2c(N3CCOCC3)nc3c(C)cccn3c2=O)cc1	16.8	-32.2	55.5*	-1.8	6.5
CC(=O)Nc1ccc(NC(=O)CSc2nnc3c4ccccc4n(C)c3n2)cc1	-15.8	2.7	-1.2	28.4	.
COc1cc(OC)c(N(C)C(=O)c2cc3c(s2)-c2ccccc2S(=O)(=O)C3)cc1Cl	3.3	-5.2	54.5*	-2.7	32.1
CC(NC(=O)c1cccnc1Sc1ccccc1)c1ccc(S(N)(=O)=O)cc1 (stereo not given)	-1.9	0.1	-3.8	-0.1	.
COc1ccc(CC(=O)N(C)Cc2cccc(F)c2)cc1S(=O)(=O)N1CCOCC1	4.8	0.2	-3.8	-11.6	.
O=C(N/N=C/c1cc([N+](=O)[O-])cc([N+](=O)[O-])c1O)C(O)(c1ccccc1)c1ccccc1	38.7	9.5	51.5*	-10.4	61.0*
Cc1ccc2c(c1)[C@H]1[C@H](CO2)[C@H](c2ccccc2)[C@]2(C)C(=O)Nc3ccccc3C(=O)N12	.	0.9	53.2*	-8.4	29.7
COC(=O)C1=C(C)N(CC(C)C)C(=O)C1	0.2	1.0	-2.6	15.1	.
COc1ccc(-c2nc(NC(=O)c3nc4nccc(C)n4n3)sc2C)cc1	-1.0	0.9	7.9	-11.1	.

High-throughput results (PubChem BioAssay)
